According to ChEMBL document CHEMBL2346664, “Synthesis, characterization and in vitro anticancer evaluation of novel 1,2,4-triazolin-3-one derivatives” (2013):

Columns and labels:
Type in all cases: functional
NCI-H322M = test: Growth inhibition of human NCI-H322M cells assessed as cell growth at 10 uM after 48 hrs by sulforhodamine B assay; settings: read-out: Activity
Method in brief: (§1)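 NCI-60 single-dose screen at 10^-5 M. Cells plated at 5,000–40,000/well by doubling time and grown 24 h at 37 °C, 5% CO2, then drug added from DMSO stock for 48 h continuous exposure. Adherent cells fixed with cold TCA (final 10%), suspension cells with 16% TCA. SRB stain read at 515 nm. Reported as growth percent relative to untreated controls and time-zero plates.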

[1] = Growth inhibition of human Hs 578T cells assessed as cell growth at 10 uM after 48 hrs by sulforhodamine B assay; settings: read-out: Activity
Method in brief: (§2)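 NCI-60 primary single-dose screen at 10^-5 M, 48 h continuous exposure. Adherent cells were fixed with cold TCA (10% final) and suspension cells with 16% final TCA, then stained with 0.4% SRB in 1% acetic acid. Bound dye was solubilized in 10 mM Tris base and read at 515 nm. Output is growth percent relative to untreated controls, and GI% is 100 minus growth percent.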

SN12C = test: Growth inhibition of human SN12C cells assessed as cell growth at 10 uM after 48 hrs by sulforhodamine B assay; settings: read-out: Activity; method in brief: as §1
TK-10 [2] = test: Growth inhibition of human TK10 cells assessed as cell growth at 10 uM after 48 hrs by sulforhodamine B assay; settings: TK-10, 48 h, read-out: Activity; method in brief: as §1
SK-MEL-2 = test: Growth inhibition of human SK-MEL-2 cells assessed as cell growth at 10 uM after 48 hrs by sulforhodamine B assay; settings: SK-MEL-2, 48 h, read-out: Activity; method in brief: as §1
HT-29 = test: Growth inhibition of human HT-29 cells assessed as cell growth at 10 uM after 48 hrs by sulforhodamine B assay; settings: HT-29, 48 h, read-out: Activity; method in brief: as §2
SK-OV-3 = test: Growth inhibition of human SKOV3 cells assessed as cell growth at 10 uM after 48 hrs by sulforhodamine B assay; settings: SK-OV-3, 48 h, read-out: Activity; method in brief: as §1
MDA-MB-468 = test: Growth inhibition of human MDA-MB-468 cells assessed as cell growth at 10 uM after 48 hrs by sulforhodamine B assay; settings: MDA-MB-468, 48 h, read-out: Activity; method in brief: as §2
NCI-H226 = test: Growth inhibition of human NCI-H226 cells assessed as cell growth at 10 uM after 48 hrs by sulforhodamine B assay; settings: NCI-H226, 48 h, read-out: Activity; method in brief: as §2
SF-268 = test: Growth inhibition of human SF268 cells assessed as cell growth at 10 uM after 48 hrs by sulforhodamine B assay; settings: SF-268, 48 h, read-out: Activity; method in brief: as §1
CCRF-CEM = test: Growth inhibition of human CCRF-CEM cells assessed as cell growth at 10 uM after 48 hrs by sulforhodamine B assay; settings: read-out: Activity
Method in brief: (§3)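 NCI-60 primary screen at a single dose of 10^-5 M. Output is mean growth percent of treated cells relative to untreated controls, where values between 0 and 100 indicate growth inhibition and values below 0 indicate cytotoxicity. Cells were plated 24 h before drug, incubated 48 h at 37 °C, 5% CO2, and stained with SRB after TCA fixation. Suspension cells were fixed with 80% TCA (16% final).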

NCI-H460 = test: Growth inhibition of human NCI-H460 cells assessed as cell growth at 10 uM after 48 hrs by sulforhodamine B assay; settings: NCI-H460, 48 h; method in brief: as §1
OVCAR-5 = test: Growth inhibition of human OVCAR5 cells assessed as cell growth at 10 uM after 48 hrs by sulforhodamine B assay; settings: OVCAR-5, 48 h, read-out: Activity; method in brief: as §1
MDA-MB-231 = test: Growth inhibition of human MDA-MB-231 cells assessed as cell growth at 10 uM after 48 hrs by sulforhodamine B assay; settings: MDA-MB-231, 48 h, read-out: Activity; method in brief: as §2
HOP-92 = test: Growth inhibition of human HOP92 cells assessed as cell growth at 10 uM after 48 hrs by sulforhodamine B assay; settings: HOP-92, 48 h, read-out: Activity; method in brief: as §2
MDA-MB-435 = test: Growth inhibition of human MDA-MB-435 cells assessed as cell growth at 10 uM after 48 hrs by sulforhodamine B assay; settings: MDA-MB-435, 48 h, read-out: Activity; method in brief: as §2
UACC-257 = test: Growth inhibition of human UACC257 cells assessed as cell growth at 10 uM after 48 hrs by sulforhodamine B assay; settings: UACC-257, 48 h, read-out: Activity; method in brief: as §1
K562 = test: Growth inhibition of human K562 cells assessed as cell growth at 10 uM after 48 hrs by sulforhodamine B assay; settings: K562, 48 h, read-out: Activity; method in brief: as §2
DU-145 = test: Growth inhibition of human DU145 cells assessed as cell growth at 10 uM after 48 hrs by sulforhodamine B assay; settings: DU-145, 48 h, read-out: Activity; method in brief: as §2
RPMI-8226 = test: Growth inhibition of human RPMI8226 cells assessed as cell growth at 10 uM after 48 hrs by sulforhodamine B assay; settings: RPMI-8226, 48 h, read-out: Activity; method in brief: as §1
M14 [3] = test: Growth inhibition of human M14 cells assessed as cell growth at 10 uM after 48 hrs by sulforhodamine B assay; settings: M14, 48 h, read-out: Activity; method in brief: as §2
HOP-62 = test: Growth inhibition of human HOP62 cells assessed as cell growth at 10 uM after 48 hrs by sulforhodamine B assay; settings: HOP-62, 48 h, read-out: Activity; method in brief: as §2
T47D = test: Growth inhibition of human T47D cells assessed as cell growth at 10 uM after 48 hrs by sulforhodamine B assay; settings: read-out: Activity; method in brief: as §1
Malme-3M = test: Growth inhibition of human MALME-3M cells assessed as cell growth at 10 uM after 48 hrs by sulforhodamine B assay; settings: read-out: Activity; method in brief: as §2
SK-MEL-5 = test: Growth inhibition of human SK-MEL-5 cells assessed as cell growth at 10 uM after 48 hrs by sulforhodamine B assay; settings: SK-MEL-5, 48 h, read-out: Activity; method in brief: as §1
ACHN = test: Growth inhibition of human ACHN cells assessed as cell growth at 10 uM after 48 hrs by sulforhodamine B assay; settings: read-out: Activity; method in brief: as §3
TK-10 [4] = test: Growth inhibition of human TK10 cells assessed as cell growth at 10 '-7 M after 48 hrs by sulforhodamine B assay; settings: TK-10, 48 h, read-out: Activity
[5] = Growth inhibition of human Hs 578T cells assessed as cell growth at 10 '-7 M after 48 hrs by sulforhodamine B assay; settings: read-out: Activity
MCF7 = test: Growth inhibition of human MCF7 cells assessed as cell growth at 10 '-4 M after 48 hrs by sulforhodamine B assay; settings: MCF7, 48 h, read-out: Activity
M14 [6] = test: Growth inhibition of human M14 cells assessed as growth inhibition at 10 uM after 48 hrs by sulforhodamine B assay; settings: M14, 48 h, read-out: GI

Q: Which growth at 10 µM (NCI-H322M) does the source give for `Cc1nn(-c2ccc(Cl)cc2)c(=O)n1CCN1CCOCC1` here?
A: Its growth at 10 µM is 92.2%.

Q: And the growth at 10 µM [1]?
A: The growth at 10 µM was 42.7%.

Q: What about the growth at 10 µM (SN12C) of the same compound?
A: Its growth at 10 µM is 89.6%.

Q: What about the growth at 10 µM (TK-10 [2]) of the same compound?
A: The growth at 10 µM was 64.4%.

Q: And the growth at 10 µM (SK-MEL-2)?
A: The growth at 10 µM was 61.1%.

Q: And the growth at 10 µM (HT-29)?
A: The growth at 10 µM was 104%.

Q: And the growth at 10 µM (SK-OV-3)?
A: Its growth at 10 µM is 42.8%.

Q: What about the growth at 10 µM (MDA-MB-468) of the same compound?
A: Its growth at 10 µM is 90.3%.

Q: What about the growth at 10 µM (NCI-H226) of the same compound?
A: The growth at 10 µM was 79.4%.

Q: And the growth at 10 µM (SF-268)?
A: Its growth at 10 µM is 48.4%.

Q: And the growth at 10 µM (CCRF-CEM)?
A: Its growth at 10 µM is 63.2%.

Q: And the growth at 10 µM (NCI-H460; read-out: Activity)?
A: Its growth at 10 µM is 41.8%.

Q: What about the growth at 10 µM (OVCAR-5) of the same compound?
A: The growth at 10 µM was 92.4%.

Q: What about the growth at 10 µM (MDA-MB-231) of the same compound?
A: Its growth at 10 µM is 57.3%.

Q: And the growth at 10 µM (HOP-92)?
A: Its growth at 10 µM is 30.1%.

Q: And the growth at 10 µM (MDA-MB-435)?
A: The growth at 10 µM was 84.9%.

Q: And the growth at 10 µM (UACC-257)?
A: Its growth at 10 µM is 73.4%.

Q: What about the growth at 10 µM (K562) of the same compound?
A: Its growth at 10 µM is 70.1%.

Q: And the growth at 10 µM (DU-145)?
A: The growth at 10 µM was 78.5%.

Q: What about the growth at 10 µM (RPMI-8226) of the same compound?
A: Its growth at 10 µM is 83.1%.

Q: What about the growth at 10 µM (M14 [3]) of the same compound?
A: Its growth at 10 µM is 69.8%.

Q: What about the growth at 10 µM (HOP-62) of the same compound?
A: The growth at 10 µM was 33.8%.

Q: What about the growth at 10 µM (T47D) of the same compound?
A: Its growth at 10 µM is 78.3%.

Q: What about the growth at 10 µM (Malme-3M) of the same compound?
A: The growth at 10 µM was 59.1%.

Q: And the growth at 10 µM (SK-MEL-5)?
A: Its growth at 10 µM is 80.3%.

Q: What about the growth at 10 µM (ACHN) of the same compound?
A: Its growth at 10 µM is 38.7%.

Q: Which results are given for `Cc1cc(=O)oc2cc(OCCn3c(C)nn(-c4ccc(Cl)cc4)c3=O)ccc12`?
A: growth at 10 µM (NCI-H322M): 58.7%; growth at 10 µM [1]: 34.8%; growth at 10 µM (SN12C): 51.8%; growth at 10 µM (TK-10 [2]): 59.6%; growth at 10 µM (SK-MEL-2): 3.55%; growth at 10 µM (HT-29): 0.7%; growth at 10 µM (SK-OV-3): 41.1%; growth at 10 µM (MDA-MB-468): 16.1%; growth at 10 µM (NCI-H226): 50.1%; growth at 10 µM (SF-268): 50.3%; growth at 10 µM (CCRF-CEM): 13.4%; inhibition of growth at 10 µM (NCI-H460; read-out: GI): 17.2%; growth at 0.1 µM (TK-10 [4]): 101%; growth at 10 µM (OVCAR-5): 38.8%; growth at 0.1 µM [5]: 83%; growth at 10 µM (MDA-MB-231): 47.5%; growth at 10 µM (HOP-92): 47.4%; growth at 10 µM (MDA-MB-435): -38.5%; growth at 10 µM (UACC-257): 22.5%; growth at 100 µM (MCF7): 21%; inhibition of growth at 10 µM (M14 [6]): 85.3%; growth at 10 µM (K562): 16.3%; growth at 10 µM (DU-145): 21.6%; growth at 10 µM (RPMI-8226): 31%; growth at 10 µM (M14 [3]): 14.7%; growth at 10 µM (HOP-62): 27.4%; growth at 10 µM (T47D): 47.4%; growth at 10 µM (Malme-3M): 32.9%; growth at 10 µM (SK-MEL-5): 10.8%; growth at 10 µM (ACHN): 41.9%
